The source made the active and inactive calls. The calls are words filed in the database; no cut-off is given here.
Legend:
Format in all cases: nucleic-acid assay
[1] = test system: Nucleic Acid; test: Induction of Staphylococcus aureus 6538 DNA cleavage after 2 hrs by agarose gel electrophoresis
Outline: (§1)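 Genomic DNA was isolated from cultures grown at 37 °C (E. coli and S. aureus in nutrient broth for 24 h; A. niger in potato dextrose broth for 48 h). Extraction used Tris/EDTA/SDS lysis, phenol at 55 °C, chloroform:isoamyl alcohol and ethanol precipitation. DNA was incubated 2 h at 37 °C with compound from a 1 mg/mL DMF stock, then run on agarose in TAE at 50 V for about 30 min against marker and untreated-DNA lanes.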

[2] = test system: Nucleic Acid; test: Induction of Aspergillus niger DNA cleavage after 2 hrs by agarose gel electrophoresis; outline: as §1
[3] = test system: Nucleic Acid; test: Induction of Escherichia coli ATCC 35218 DNA cleavage after 2 hrs by agarose gel electrophoresis; outline: as §1

Activity [1]	Activity [2]	Activity [3]	Structure (SMILES)
Active	Active	inactive	O=c1oc2c(ccc3ccccc32)c2c1CN1CCc3ccccc3C1C2 (stereo unspecified)
Active	Active	inactive	COc1cc2c(cc1OC)C(Cc1cc(=O)oc3c1ccc1ccccc13)NCC2 (stereo unspecified)
inactive	inactive	inactive	Cc1ccc2oc(=O)cc(CC3NCCc4ccccc43)c2c1 (stereo unspecified)
inactive	inactive	inactive	Cc1ccc2c(CC3NCCc4ccccc43)cc(=O)oc2c1 (stereo unspecified)
Active	Active	inactive	O=c1cc(CC2NCCc3ccccc32)c2ccc3ccccc3c2o1 (stereo unspecified)

Further lines, the molecule ahead of its results:

Structure (SMILES)	Activity [1]	Activity [2]	Activity [3]
COc1cc2c(cc1OC)C1Cc3c(c(=O)oc4ccc(C)cc34)CN1CC2 (stereo unspecified)	inactive	inactive	inactive
COc1cc2c(cc1OC)C1Cc3c(c(=O)oc4cc(C)ccc34)CN1CC2 (stereo unspecified)	inactive	inactive	inactive
Cc1ccc2c3c(c(=O)oc2c1)CN1CCc2ccccc2C1C3 (stereo unspecified)	inactive	inactive	inactive
COc1cc2c(cc1OC)C(Cc1cc(=O)oc3ccc(C)cc13)NCC2 (stereo unspecified)	inactive	inactive	inactive
COc1cc2c(cc1OC)C1Cc3c(c(=O)oc4c3ccc3ccccc34)CN1CC2 (stereo unspecified)	Active	Active	inactive
COc1cc2c(cc1OC)C(Cc1cc(=O)oc3cc(C)ccc13)NCC2 (stereo unspecified)	inactive	inactive	inactive
Cc1ccc2oc(=O)c3c(c2c1)CC1c2ccccc2CCN1C3 (stereo unspecified)	inactive	inactive	inactive

— ChEMBL document CHEMBL1240416, “Synthesis, structure and DNA cleavage studies of coumarin analogues of tetrahydroisoquinoline and protoberberine alkaloids” (Eur J Med Chem, 2010)
